Laboratory results as given in PubChem BioAssay AID1480 (NMMLSC, 2009).
The list shows a part of the results. Activity calls are given as the source filed them.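 Rule for the calls: active = fluorescence in ABCG2-expressing cells above the plate's control-well mean plus 3 SD (cut at about 15 in these data); inactive = the rest.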

Experiment: green-channel fluorescence of compounds in IgMXP3 cells – cell-based, 488/530 nm, flow cytometry, artefact control for ABC transporter inhibitor project, confirmation (AID 1480)
Settings: compound autofluorescence 488/530 nm, at 6.6 µM, stronger effect = higher value
Method in brief: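 Material: ABCG2-expressing drug-resistant IgMXP3 cells | Input: 3 million cells/mL final | Medium: JC-1 kit assay buffer | Probe or stimulus: no JC-1 substrate | Times: Cell–compound exposure 10 min, 25 °C, end-over-end rotation | Measured by: High-throughput flow cytometry, green FL1 channel fluorescence | Evaluation: Compound-well median cell fluorescence minus DMSO-well median fluorescence | Benchmarks: DMSO-only wells as cell background reference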

Row | Structure (SMILES) | fluorescence
1 | Cc1c(CCOC(=O)CC23CC4CC(CC(C)(C4)C2)C3)sc[n+]1Cc1ccc([N+](=O)[O-])cc1 | -1.69 (inactive)
2 | Cc1ccc(-n2c(SCC(=O)Nc3ncc(Cl)cc3Cl)nc3ccccc32)cc1 | -0.59 (inactive)
3 | C=CCn1c(SCCOc2ccc(OC)cc2)nnc1C(NC(=O)c1ccc(OC)cc1)C(C)C (stereo not drawn) | 65.8 (active)
4 | CCOCC(=O)Nc1sc2c(c1C(=O)OCC)CCCC2 | 3.96 (inactive)
5 | Cc1cccc2cc(CN(Cc3cccs3)C(c3nnnn3C3CCCC3)C(C)C)c(=O)[nH]c12 (stereo not drawn) | -2.04 (inactive)
6 | O=C(Cc1c[nH]c2ccccc12)N/N=C/c1cccc(F)c1 | -0.24 (inactive)
7 | C/C(=N\Nc1ncc(Cl)cc1Cl)c1ccc(S(=O)(=O)NCc2ccco2)cc1 | -1.09 (inactive)
8 | CCOC(=O)c1sc(NC(=O)CSc2nnc(-c3ccco3)o2)c(C(=O)OCC)c1C | 2.51 (inactive)
9 | COc1ccc(-n2c(C)cc(C(=O)COC(=O)c3cc(OC)c(OC)cc3NC(=O)c3cccs3)c2C)cc1 | 1.61 (inactive)
10 | Cc1ccc(OCC(O)CN2CCN(CC(O)COc3ccc(C)cc3Cl)CC2)c(Cl)c1 (stereo not drawn) | 31.2 (active)
11 | COc1cccc(NC(=O)c2ccc(Cn3cc([N+](=O)[O-])cn3)o2)c1 | 9.06 (inactive)
12 | COc1ccc(C)cc1NC(=O)C(Sc1ccccc1)c1ccccc1 (stereo not drawn) | -1.74 (inactive)
13 | CCN1/C(=C/c2ccc3ccc(C)cc3[n+]2CC)Sc2ccccc21 | 228 (active)
